Laboratory results reported in ChEMBL document CHEMBL1759867, “Evaluation of dihydropyrimidin-(2H)-one analogues and rhodanine derivatives as tyrosinase inhibitors” (Bioorg Med Chem Lett, 2011).
pIC50: −log10 of the molar value. Calls of active or inactive are those of the source. The calls are words filed in the database; no cut-off is given here.

Legend:
Tyrosinase = target: T1, Tyrosinase (Agaricus bisporus, UniProt O42713); assay: Inhibition of diphenolase activity of mushroom tyrosinase preincubated with compound for 10 mins before addition of L-DOPA as substrate by spectrophotometric analysis
T1 sequence (O42713 whole entry): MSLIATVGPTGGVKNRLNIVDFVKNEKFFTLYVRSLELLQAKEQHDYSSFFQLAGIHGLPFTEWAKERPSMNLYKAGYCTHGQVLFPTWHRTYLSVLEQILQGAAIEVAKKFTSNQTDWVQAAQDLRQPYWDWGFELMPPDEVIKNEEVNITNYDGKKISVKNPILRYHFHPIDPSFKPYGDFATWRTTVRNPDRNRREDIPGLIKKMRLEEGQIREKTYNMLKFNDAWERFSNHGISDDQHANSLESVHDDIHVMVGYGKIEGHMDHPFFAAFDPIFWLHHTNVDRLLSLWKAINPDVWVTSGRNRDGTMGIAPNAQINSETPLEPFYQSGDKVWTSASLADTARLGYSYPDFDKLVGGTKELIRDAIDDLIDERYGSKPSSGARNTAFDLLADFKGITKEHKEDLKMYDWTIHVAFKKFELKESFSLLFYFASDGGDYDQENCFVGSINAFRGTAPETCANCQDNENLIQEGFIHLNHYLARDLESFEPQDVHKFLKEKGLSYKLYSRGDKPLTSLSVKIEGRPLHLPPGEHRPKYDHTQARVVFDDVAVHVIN
Outline: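 Diphenolase activity of mushroom tyrosinase was measured with L-DOPA as substrate at 25 °C. IC50 was taken from logarithmic concentration–inhibition curves of at least eight points, as the mean of three experiments.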

[1] = target: T2, Tyrosinase (Agaricus bisporus) (UniProt O42713); assay: Inhibition of diphenolase activity of mushroom tyrosinase at 50 mM preincubated with compound for 10 mins before addition of L-DOPA as substrate by spectrophotometric analysis
T2 sequence (whole entry): T1 sequence (O42713 whole entry)
Outline: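 Mushroom tyrosinase diphenolase activity was measured on L-DOPA at 25 °C. Compounds were scored for activity at a single fixed concentration.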

Row | pIC50 (Tyrosinase) | inhibition [1] | Compound
1 | 1.91 | – | CC(=O)C1=C(C)NC(=S)NC1c1ccc(O)cc1 (configuration not stated)
2 | 1.79 | – | CC(=O)C1=C(C)NC(=S)NC1c1ccccc1O (configuration not stated)
3 | 1.97 | – | CCC1NC(=S)NC(C)=C1C(C)=O (configuration not stated)
4 | – | inactive | CCC1NC(=O)NC(C)=C1C(C)=O (configuration not stated)
5 | 2.24 | – | O=C1NC(=S)S/C1=C\c1ccc(OCCO)c(OCCO)c1
6 | 2.00 | – | O=C1NC(=S)S/C1=C\c1ccc(O)cc1
7 | – | inactive | CC(=O)C1=C(C)NC(=O)NC1c1ccccc1O (configuration not stated)
8 | – | inactive | CC(=O)C1=C(C)NC(=O)NC1c1ccc(O)cc1 (configuration not stated)
9 | 1.70 | – | COc1cc(C2NC(=S)NC(C)=C2C(C)=O)ccc1O (configuration not stated)
10 | 3.25 | – | O=C1NC(=S)S/C1=C\c1ccc(OCCO)cc1
11 | 1.96 | – | COc1cc(/C=C2\SC(=S)NC2=O)ccc1O
12 | – | inactive | COc1cc(C2NC(=O)NC(C)=C2C(C)=O)ccc1O (configuration not stated)
13 | – | inactive | CC(=O)C1=C(C)NC(=O)NC1c1ccccc1 (configuration not stated)
14 | 1.60 | – | COc1ccc(C2NC(=S)NC(C)=C2C(C)=O)cc1 (configuration not stated)
15 | – | inactive | CCO/N=C(\C)C1=C(C)NC(=O)NC1CC (configuration not stated)
16 | 2.02 | – | O=C1NC(=S)S/C1=C\c1ccccc1O
17 | – | inactive | COc1ccc(C2NC(=O)NC(C)=C2C(C)=O)cc1 (configuration not stated)
